Among the data in the array DNA melting data of Ke et al. (doi:10.1101/2024.01.08.574731) are Tm and folding enthalpy values, retold here.

Series [1] can be described thus: melting temperature; fluorescence melt of hairpins on a sequencing array, two-state fit, raised by 9.35 °C to match UV melts. The note with it: sodium 0.088 M. The method, boiled down: (§1)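 In 50 mM Na-HEPES pH 8.0 containing 25 mM NaCl, hairpins from the library on a sequenced MiSeq flow cell were imaged for Cy3 fluorescence at 2.5 °C steps up to 60 °C, with Cy3 and quencher oligos annealed. After normalisation to pre-quench Cy3 and to control constructs, two-state fits with bootstrapping gave melting temperature and folding enthalpy. Four replicates were combined by inverse-variance weighting, and fitted temperatures were shifted up by 9.35 °C to match UV melts.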

Series [2] in a line: folding enthalpy; higher = less favourable; fluorescence melt of hairpins on a sequencing array, two-state fit. The note with it: sodium 0.088 M. In outline:
as §1

Regarding GACCTTGGAAACAGGGTC ((((.((....)).)))), in series [1], the Tm was 47 °C. For the same sequence, the folding enthalpy in series [2] is -132 kJ/mol.
Taken in the same sequence, the figures for GGTTAAGGAAACTTAACC (((((((....))))))) were 52.7 °C and -161 kJ/mol.
As for GATCGTAGCAACGATC ((((((....)))))), the Tm in series [1] is 54.7 °C. Besides, the folding enthalpy in series [2] was -162 kJ/mol.
Regarding GTCGACGAAAGTCGTGAC ((((((....)))..))), the Tm in series [1] stood at 43.6 °C. In series [2], the folding enthalpy was -42 kJ/mol.
Consider GATCACTTGCGTGATC ((((((....)))))), for which the Tm in series [1] is 55.9 °C. The folding enthalpy in series [2] was -170 kJ/mol.
Taken in the same sequence, the figures for GATCCCTCCCGGGATC ((((((....)))))) were 61.4 °C and -169 kJ/mol.
In the case of GAAAGCCGAAAGGCTTC (((.(((....)))))), the Tm in series [1] stood at 50.2 °C. The folding enthalpy in series [2] is -37.9 kJ/mol.
Taken in the same sequence, the figures for CGAGCGGAAACGCAATCG ((((((....)))..))) were 38.7 °C and -80.9 kJ/mol.
Taken in the same sequence, the figures for GATCGAAGCGTCGATC ((((((....)))))) were 51.1 °C and -167 kJ/mol.
Taken in the same sequence, the figures for GCCTAGCGAAAGCTGCGC ((..(((....)))..)) were 49.6 °C and -73.8 kJ/mol.
As for GTTCGAGGAAACCCGAAC (((((.(....).))))), the Tm in series [1] is 47 °C. Further, the folding enthalpy in series [2] was -125 kJ/mol.
For GATCGGGATTCCGATC ((((((....)))))), the Tm in series [1] amounted to 57.5 °C. The folding enthalpy in series [2] was -166 kJ/mol.
Taken in the same sequence, the figures for GACCCCGAAAGGGAAGTC ((((((....)))..))) were 42.1 °C and -67.2 kJ/mol.
Taken in the same sequence, the figures for GATCATTGAGATGATC ((((((....)))))) were 49.8 °C and -165 kJ/mol.
Taken in the same sequence, the figures for GATCGGGCATCCGATC ((((((....)))))) were 63.3 °C and -175 kJ/mol.
GCTCGAGGAAACTCAAGC (((.(((....))).))): the Tm in series [1] came out at 37.7 °C. The folding enthalpy in series [2] is -128 kJ/mol.
Taken in the same sequence, the figures for GATCGTCGAACGATC ((((((...)))))) were 53.1 °C and -142 kJ/mol.
Taken in the same sequence, the figures for GGGGTCGAAAGACGACCC ((((((....)))..))) were 61.8 °C and -82 kJ/mol.
Taken in the same sequence, the figures for GCTTTGCGAAAGCAATGC ((.((((....)))).)) were 60.9 °C and -115 kJ/mol.
For GATCCACTCTTGGATC ((((((....)))))), the Tm in series [1] was 51 °C. Also, the folding enthalpy in series [2] was -147 kJ/mol.
Taken in the same sequence, the figures for GATCGGTTTCCCGATC ((((((....)))))) were 57.1 °C and -169 kJ/mol.
Taken in the same sequence, the figures for GTAGTCGAAAGACAGTAC ((((((....)))..))) were 27.2 °C and -52.2 kJ/mol.
Taken in the same sequence, the figures for GCGTGACTACGC ((((....)))) were 59.4 °C and -114 kJ/mol.
GATCGAACATCGATC ((((((...)))))): in series [1], the Tm came out at 49 °C. Further, the folding enthalpy in series [2] was -156 kJ/mol.
Consider GATCAGATCTCTGATC ((((((....)))))), for which the Tm in series [1] is 50.7 °C. Moreover, the folding enthalpy in series [2] was -168 kJ/mol.
Taken in the same sequence, the figures for GTGTAACGAAAGTTCCAC (((.(((....))).))) were 38.9 °C and -94.3 kJ/mol.
For GACGCCGCGAAAGCGGTC (((..(((....)))))), in series [1], the Tm turned out to be 34.8 °C. Also, the folding enthalpy in series [2] is -25.3 kJ/mol.
Taken in the same sequence, the figures for GCGAGGATCGC ((((...)))) were 59.4 °C and -99.2 kJ/mol.
Taken in the same sequence, the figures for GCGAGCGAAAGCTGCCGC ((((((....)))..))) were 53.5 °C and -54.8 kJ/mol.
Taken in the same sequence, the figures for GAGCCCGAAAGGGTACTC ((((((....)))..))) were 43.1 °C and -54.6 kJ/mol.
Take GGGTACCGAAAGGTCCC (((.(((....)))))): the Tm in series [1] was found to be 54.9 °C. Further, the folding enthalpy in series [2] was -101 kJ/mol.
Taken in the same sequence, the figures for GAGGCGGGAAACCGCCCC (.(((((....))))).) were 46.4 °C and -29.7 kJ/mol.
Taken in the same sequence, the figures for GCGTCGGAACGC ((((....)))) were 52 °C and -70.2 kJ/mol.
Taken in the same sequence, the figures for GTTACCGAAAGGTCGAAC ((((((....)))..))) were 28.2 °C and -41.1 kJ/mol.
As to GCAACCGAAAGGTCCTGC ((((((....)))..))), the Tm in series [1] is 27.9 °C. The folding enthalpy in series [2] was -41.1 kJ/mol.
Taken in the same sequence, the figures for GTAACGGGAAACTGTTAC (((((.(....).))))) were 46.3 °C and -127 kJ/mol.
For GCATCCGAAAGGATGTGC ((((((....)))..))), in series [1], the Tm amounted to 60.5 °C. The folding enthalpy in series [2] is -79 kJ/mol.
As for GCGTCTGGAAACAGACAC (.(((((....))))).), in series [1], the Tm was 42.7 °C. The folding enthalpy in series [2] is -53.5 kJ/mol.
Taken in the same sequence, the figures for GAGCATGGAAACATACTC (((.(((....))).))) were 35.6 °C and -109 kJ/mol.
Taken in the same sequence, the figures for GAGGACGGAAACATCCTC (((((.(....).))))) were 38.3 °C and -112 kJ/mol.
Taken in the same sequence, the figures for GTCAACGAAAGTTTGGAC ((((((....)))..))) were 27.8 °C and -57.9 kJ/mol.
Take CGTGCGGAAACGCCCACG ((((((....)))..))): the Tm in series [1] came out at 38.2 °C. Besides, the folding enthalpy in series [2] was -93.8 kJ/mol.
For the sequence GAGTCGGCGAAAGCCCTC (((..(((....)))))), the Tm in series [1] amounted to 25.6 °C. For the same sequence, the folding enthalpy in series [2] was -40.2 kJ/mol.
Taken in the same sequence, the figures for GACCTCACGAAAGTGGTC (((..(((....)))))) were 37.4 °C and -86.7 kJ/mol.
Consider GCGAAGCGAAAGCATTGC ((.(.((....)).).)), for which, in series [1], the Tm was 39.1 °C. In series [2], the folding enthalpy was -30.4 kJ/mol.
Taken in the same sequence, the figures for GATCTGGGCTCAGATC ((((((....)))))) were 52.8 °C and -164 kJ/mol.
Taken in the same sequence, the figures for GATCACCGGAGTGATC ((((((....)))))) were 57.7 °C and -173 kJ/mol.
Taken in the same sequence, the figures for GCGTACTCACGC ((((....)))) were 52.3 °C and -81.5 kJ/mol.
For GGTAAACCGAAAGGTACC (((..(((....)))))), the Tm in series [1] was found to be 40.1 °C. The folding enthalpy in series [2] was -84.6 kJ/mol.
Taken in the same sequence, the figures for GGCGAAGCGAAAGCTGCC (((..(((....)))))) were 52.8 °C and -74.1 kJ/mol.
Taken in the same sequence, the figures for GCCGCCGAAAGGCGCGGC ((((((....)))..))) were 69.3 °C and -46.9 kJ/mol.
Taken in the same sequence, the figures for GATCCTGTTAAGGATC ((((((....)))))) were 65.7 °C and -204 kJ/mol.
With GAATTCGGAAACGAATCC (.(((((....))))).), the Tm in series [1] was 36.8 °C. The folding enthalpy in series [2] was -69.3 kJ/mol.
Taken in the same sequence, the figures for GAACTACGAAAGTACTTC (((.(((....))).))) were 25.9 °C and -39.9 kJ/mol.
On to GTCTTCGAAAGAAGAC ((((((....)))))), for which the Tm in series [1] stood at 62.4 °C. Also, the folding enthalpy in series [2] was -127 kJ/mol.
Consider GGCTGAGGAAACTCGGCC (((.(((....))).))), for which the Tm in series [1] came to 58.3 °C. The folding enthalpy in series [2] was -195 kJ/mol.
Taken in the same sequence, the figures for GGTGGGGGAAACCCCGTC (..((((....))))..) were 38.2 °C and -50.2 kJ/mol.
Regarding GCAGTCGGAAACGACCGC ((.((((....)))).)), in series [1], the Tm came out at 52 °C. The folding enthalpy in series [2] was -114 kJ/mol.
As for GCGATGCCGAAAGGCCGC (((..(((....)))))), the Tm in series [1] turned out to be 59.3 °C. Also, the folding enthalpy in series [2] is -75.4 kJ/mol.
Taken in the same sequence, the figures for GTCTGTCCGAAAGGAGAC (((..(((....)))))) were 31.3 °C and -63.2 kJ/mol.
Taken in the same sequence, the figures for GATCACCTTAGTGATC ((((((....)))))) were 59.3 °C and -164 kJ/mol.
Taken in the same sequence, the figures for GATGCAGCGAAAGCTATC (((..(((....)))))) were 24.7 °C and -37.9 kJ/mol.
Take GCGTCTACACGC ((((....)))): the Tm in series [1] was found to be 51.4 °C. Also, the folding enthalpy in series [2] was -109 kJ/mol.
GTGGACGGAAACGTTCGC (.(.(((....))).).): the Tm in series [1] was 45 °C. In addition, the folding enthalpy in series [2] was -111 kJ/mol.
For GAGGATGAAAATCCTC ((((((....)))))), the Tm in series [1] was determined as 54.7 °C. Moreover, the folding enthalpy in series [2] was -155 kJ/mol.
Take GCATACGGAAACATATGC (((((.(....).))))): in series [1], the Tm came to 37 °C. In addition, the folding enthalpy in series [2] is -102 kJ/mol.
Taken in the same sequence, the figures for GCGAAGCGAAAGCATGGC ((.(.((....)).).)) were 40 °C and -21.2 kJ/mol.
Turning to GGCTCGACGAAAGTCGCC (((..(((....)))))), the Tm in series [1] is 35.1 °C. For the same sequence, in series [2], the folding enthalpy was -33.5 kJ/mol.
Taken in the same sequence, the figures for GCACCTCGAAAGAGATGC (((.(((....))).))) were 50.6 °C and -169 kJ/mol.
Taken in the same sequence, the figures for GCGACATATCGC ((((....)))) were 49.9 °C and -98.1 kJ/mol.
In the case of GACAAAGCGAAAGCTGTC (((..(((....)))))), in series [1], the Tm is 50.6 °C. Moreover, in series [2], the folding enthalpy was -82.6 kJ/mol.
Taken in the same sequence, the figures for GATCCCCCCCGGGATC ((((((....)))))) were 57.2 °C and -161 kJ/mol.
Taken in the same sequence, the figures for GGGGTTGGAAACGATCCC (((.(.(....).).))) were 39.1 °C and -96.2 kJ/mol.
Taken in the same sequence, the figures for GATCCCAGTGGGGATC ((((((....)))))) were 62.3 °C and -137 kJ/mol.
